Assay results: ChEMBL document CHEMBL1240473, “Synthesis and bioassay of aminosulfonyl-1,3,4-oxadiazoles and their interconversion to 1,3,4-thiadiazoles” (2010)
≈ marks a conversion by molar mass, not a printed value.

Columns and labels:
Assay type in all cases: functional
Curvularia lunata [1] = experiment: Antimicrobial activity against Curvularia lunata NCIM 716 after 48 hrs by microdilution susceptibility method; details: NCIM 716, 48 h
Procedure, shortened: (§1)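 Broth microdilution MIC with NCIM strains. Compounds and the references (chloramphenicol, antibacterial; ketoconazole, antifungal) were dissolved in DMSO at 800 and diluted two-fold from 400 down to 6.25. Wells were inoculated with the microbial suspension and incubated at 36 °C, 24 h for bacteria and 48 h for fungi. MIC was the lowest concentration with no visible growth.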

Curvularia lunata [2] = experiment: Antimicrobial activity against Curvularia lunata NCIM 716 at 200 ug/disk after 48 hrs by agar disc-diffusion method; details: NCIM 716, 48 h, read-out: DIZ
Procedure, shortened: (§2)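 Agar disc diffusion with NCIM strains. Sterile 6 mm filter-paper discs were moistened with compound in DMSO at 100 or 200 per disc and placed on agar plates pre-inoculated with each organism. Plates were incubated at 37 °C. Growth-inhibition zone diameter was read at 24 h for bacteria and 48 h for fungi.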

Aspergillus niger [3] = experiment: Antimicrobial activity against Aspergillus niger NCIM 596 after 48 hrs by microdilution susceptibility method; details: NCIM 596, 48 h; procedure, shortened: as §1
Fusarium solani [4] = experiment: Antimicrobial activity against Fusarium solani NCIM 1330 after 48 hrs by microdilution susceptibility method; details: NCIM 1330, 48 h; procedure, shortened: as §1
Fusarium solani [5] = experiment: Antimicrobial activity against Fusarium solani NCIM 1330 at 200 ug/disk after 48 hrs by agar disc-diffusion method; details: NCIM 1330, 48 h, read-out: DIZ; procedure, shortened: as §2
Aspergillus niger [6] = experiment: Antimicrobial activity against Aspergillus niger NCIM 596 at 200 ug/disk after 48 hrs by agar disc-diffusion method; details: NCIM 596, 48 h, read-out: DIZ; procedure, shortened: as §2
Fusarium solani [7] = experiment: Antimicrobial activity against Fusarium solani NCIM 1330 at 100 ug/disk after 48 hrs by agar disc-diffusion method; details: NCIM 1330, 48 h, read-out: DIZ; procedure, shortened: as §2
Aspergillus niger [8] = experiment: Antimicrobial activity against Aspergillus niger NCIM 596 at 100 ug/disk after 48 hrs by agar disc-diffusion method; details: NCIM 596, 48 h, read-out: DIZ; procedure, shortened: as §2
Curvularia lunata [9] = experiment: Antimicrobial activity against Curvularia lunata NCIM 716 at 100 ug/disk after 48 hrs by agar disc-diffusion method; details: NCIM 716, 48 h, read-out: DIZ; procedure, shortened: as §2
Bacillus subtilis [10] = experiment: Antimicrobial activity against Bacillus subtilis NCIM 2063 at 200 ug/disk after 24 hrs by agar disc-diffusion method; details: NCIM 2063, 24 h, read-out: DIZ; procedure, shortened: as §2
Klebsiella pneumoniae [11] = experiment: Antimicrobial activity against Klebsiella pneumoniae NCIM 2957 at 200 ug/disk after 24 hrs by agar disc-diffusion method; details: NCIM 2957, 24 h, read-out: DIZ; procedure, shortened: as §2
Staphylococcus aureus [12] = experiment: Antimicrobial activity against Staphylococcus aureus NCIM 5021 at 100 ug/disk after 24 hrs by agar disc-diffusion method; details: NCIM 5021, 24 h, read-out: DIZ; procedure, shortened: as §2
[13] = Antioxidant activity assessed as nitric oxide scavenging activity at 100 uM after 120 min by Griess assay
Procedure, shortened: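 Sodium nitroprusside (5 mM) in phosphate buffer pH 7.4 was incubated with test compound dissolved in dioxane/methanol at 25 °C for 120 min. A solvent-only control was run in parallel. Aliquots were mixed 1:1 with Griess reagent (1% sulfanilamide, 0.1% N-naphthylethylenediamine dihydrochloride, 2% o-phosphoric acid in water).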

Proteus vulgaris [14] = experiment: Antimicrobial activity against Proteus vulgaris NCIM 2027 at 200 ug/disk after 24 hrs by agar disc-diffusion method; details: NCIM 2027, 24 h, read-out: DIZ
Bacillus subtilis [15] = experiment: Antimicrobial activity against Bacillus subtilis NCIM 2063 at 100 ug/disk after 24 hrs by agar disc-diffusion method; details: NCIM 2063, 24 h, read-out: DIZ; procedure, shortened: as §2
[16] = system: Radical scavenging activity; experiment: Antioxidant activity assessed as DPPH free radical scavenging activity at 100 uM after 20 mins
Procedure, shortened: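 Compound solutions were added to DPPH in dioxane/ethanol and kept at ambient temperature for 20 min, then absorbance was read at 517 nm. Percent inhibition = (A_control − A_sample)/A_control × 100, […].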

Proteus vulgaris [17] = experiment: Antimicrobial activity against Proteus vulgaris NCIM 2027 at 100 ug/disk after 24 hrs by agar disc-diffusion method; details: NCIM 2027, 24 h, read-out: DIZ
Staphylococcus aureus [18] = experiment: Antimicrobial activity against Staphylococcus aureus NCIM 5021 at 200 ug/disk after 24 hrs by agar disc-diffusion method; details: NCIM 5021, 24 h, read-out: DIZ; procedure, shortened: as §2
Klebsiella pneumoniae [19] = experiment: Antimicrobial activity against Klebsiella pneumoniae NCIM 2957 at 100 ug/disk after 24 hrs by agar disc-diffusion method; details: NCIM 2957, 24 h, read-out: DIZ; procedure, shortened: as §2
Proteus vulgaris [20] = experiment: Antimicrobial activity against Proteus vulgaris NCIM 2027 after 24 hrs by microdilution susceptibility method; details: NCIM 2027, 24 h
Klebsiella pneumoniae [21] = experiment: Antimicrobial activity against Klebsiella pneumoniae NCIM 2957 after 24 hrs by microdilution susceptibility method; details: NCIM 2957, 24 h; procedure, shortened: as §1
Staphylococcus aureus [22] = experiment: Antimicrobial activity against Staphylococcus aureus NCIM 5021 after 24 hrs by microdilution susceptibility method; details: NCIM 5021, 24 h; procedure, shortened: as §1
Bacillus subtilis [23] = experiment: Antimicrobial activity against Bacillus subtilis NCIM 2063 after 24 hrs by microdilution susceptibility method; details: NCIM 2063, 24 h; procedure, shortened: as §1

| SMILES | zone of inhibition at 200 µg/disc (Curvularia lunata [2]) | zone of inhibition at 200 µg/disc (Fusarium solani [5]) | zone of inhibition at 200 µg/disc (Aspergillus niger [6]) | zone of inhibition at 100 µg/disc (Fusarium solani [7]) | zone of inhibition at 100 µg/disc (Aspergillus niger [8]) | zone of inhibition at 100 µg/disc (Curvularia lunata [9]) | zone of inhibition at 200 µg/disc (Bacillus subtilis [10]) | zone of inhibition at 200 µg/disc (Klebsiella pneumoniae [11]) | zone of inhibition at 100 µg/disc (Staphylococcus aureus [12]) | Activity [13] | zone of inhibition at 200 µg/disc (Proteus vulgaris [14]) | zone of inhibition at 100 µg/disc (Bacillus subtilis [15]) | Activity [16] | zone of inhibition at 100 µg/disc (Proteus vulgaris [17]) | zone of inhibition at 200 µg/disc (Staphylococcus aureus [18]) | zone of inhibition at 100 µg/disc (Klebsiella pneumoniae [19]) | also measured |
| --- | --- | --- | --- | --- | --- | --- | --- | --- | --- | --- | --- | --- | --- | --- | --- | --- | --- |
| CC(=O)N1CCN(c2ccc(OCC3COC(Cn4ccnc4)(c4ccc(Cl)cc4Cl)O3)cc2)CC1 (centres undefined) [KETOCONAZOLE] | 44 mm | 42 mm | 39 mm | 38 mm | 36 mm | 41 mm |  |  |  |  |  |  |  |  |  |  | MIC (Curvularia lunata [1]): 6.25 µg/mL (≈ 11.8 µM); MIC (Aspergillus niger [3]): 6.25 µg/mL (≈ 11.8 µM); MIC (Fusarium solani [4]): 12.5 µg/mL (≈ 23.5 µM) |
| Cc1ccc(NS(=O)(=O)Cc2nnc(-c3ccc(C)cc3)s2)cc1 | 24 mm | 22 mm | 18 mm | 19 mm | 17 mm | 21 mm | 24 mm | 19 mm | 20 mm | 29.4% | 15 mm | 22 mm | 32.3% | 13 mm | 23 mm | 18 mm |  |
| O=S(=O)(Cc1nnc(-c2ccccc2)s1)Nc1ccccc1 | 25 mm | 24 mm | 21 mm | 22 mm | 19 mm | 24 mm | 20 mm | 17 mm | 19 mm | 25.4% | 16 mm | 18 mm | 27.8% | 15 mm | 22 mm | 14 mm |  |
| Cc1ccc(NS(=O)(=O)Cc2nnc(CS(=O)(=O)c3ccc(C)cc3)o2)cc1 | 17 mm | 18 mm | 15 mm | 14 mm | 13 mm | 15 mm | 13 mm | 12 mm | 12 mm | 57.2% | 12 mm | 11 mm | 58.6% | 10 mm | 15 mm | 10 mm |  |
| O=S(=O)(Cc1nnc(CS(=O)(=O)c2ccc(Cl)cc2)s1)Nc1ccc(Cl)cc1 | 36 mm | 37 mm | 33 mm | 33 mm | 32 mm | 34 mm | 32 mm | 30 mm | 31 mm | 28.2% | 28 mm | 28 mm | 29.9% | 25 mm | 33 mm | 28 mm | MIC (Curvularia lunata [1]): 50 µg/mL (≈ 105 µM); MIC (Aspergillus niger [3]): 50 µg/mL (≈ 105 µM); MIC (Fusarium solani [4]): 50 µg/mL (≈ 105 µM); MIC (Proteus vulgaris [20]): 50 µg/mL (≈ 105 µM); MIC (Klebsiella pneumoniae [21]): 50 µg/mL (≈ 105 µM); MIC (Staphylococcus aureus [22]): 25 µg/mL (≈ 52.3 µM); MIC (Bacillus subtilis [23]): 25 µg/mL (≈ 52.3 µM) |
| O=S(=O)(Cc1nnc(CS(=O)(=O)c2ccc(Cl)cc2)o1)Nc1ccc(Cl)cc1 | 18 mm | 19 mm | 18 mm | 17 mm | 16 mm | 14 mm | 14 mm | 13 mm | 13 mm | 69.4% | 14 mm | 12 mm | 71% | 13 mm | 15 mm | 11 mm |  |
| O=S(=O)(Cc1nnc(-c2ccc(Cl)cc2)o1)Nc1ccc(Cl)cc1 | 15 mm | 16 mm | 13 mm | 14 mm | 11 mm | 13 mm | 13 mm | 10 mm | 12 mm | 70.5% | 11 mm | 11 mm | 69.6% | 10 mm | 14 mm | 9 mm |  |
| O=S(=O)(Cc1nnc(CS(=O)(=O)c2ccccc2)o1)Nc1ccccc1 | 20 mm | 16 mm | 17 mm | 13 mm | 14 mm | 16 mm | 15 mm | 12 mm | 13 mm | 66.8% | 14 mm | 12 mm | 64.7% | 12 mm | 14 mm | 11 mm |  |
| Cc1ccc(NS(=O)(=O)Cc2nnc(-c3ccc(C)cc3)o2)cc1 | 16 mm | 15 mm | 12 mm | 12 mm | 10 mm | 14 mm | 10 mm | 8 mm | 10 mm | 54.3% | 9 mm | 9 mm | 58.1% | 7 mm | 12 mm | 7 mm |  |
| O=S(=O)(Cc1nnc(-c2ccccc2)o1)Nc1ccccc1 | 15 mm | 13 mm | 16 mm | 11 mm | 12 mm | 13 mm | 11 mm | 9 mm | 10 mm | 63.5% | 8 mm | 9 mm | 62.3% | 6 mm | 13 mm | 7 mm |  |
| O=C(N[C@H](CO)[C@H](O)c1ccc([N+](=O)[O-])cc1)C(Cl)Cl [CHLORAMPHENICOL] |  |  |  |  |  |  | 44 mm | 42 mm | 35 mm |  | 45 mm | 38 mm |  | 42 mm | 41 mm | 37 mm | MIC (Proteus vulgaris [20]): 12.5 µg/mL (≈ 38.7 µM); MIC (Klebsiella pneumoniae [21]): 12.5 µg/mL (≈ 38.7 µM); MIC (Staphylococcus aureus [22]): 6.25 µg/mL (≈ 19.3 µM); MIC (Bacillus subtilis [23]): 6.25 µg/mL (≈ 19.3 µM) |
| O=C1O[C@H]([C@@H](O)CO)C(O)=C1O |  |  |  |  |  |  |  |  |  | 96.9% |  |  | 95.4% |  |  |  |  |
